Activity calls are given as the source filed them. The calls are words filed in the database; no cut-off is given here.
Tests used:
Tubulin (Homo sapiens) = Tubulin (Homo sapiens) (UniProt P68371+Q9H4B7+P0DPH7+P68366+Q13509+Q71U36+P04350+Q3ZCM7+P07437+P68363+Q9BQE3+Q6PEY2+Q13885+Q9BVA1+Q9BUF5); test: Inhibition of tubulin polymerization in human HeLa cells assessed as abnormal microtubule network formation at 0.04 to 0.1 uM after 12 hrs by DAPI staining based immunofluorescence confocal laser scanning microscopic analysis; format: cell-based
HeLa [1] = test: Cell cycle arrest in human HeLa cells assessed as accumulation at G2/M phase after 6 to 24 hrs by propidium iodide staining based flow cytometric analysis; format: functional
Summary of the method: (§1)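 HepG2 and HeLa cells were exposed to 0, 0.020, 0.040, 0.060, 0.080 or 0.10 µM for 6, 12 or 24 h. DNA content was stained with propidium iodide and analysed by flow cytometry to give the percentage of cells in G0/G1, S and G2/M phases; sub-G1 cells were also recorded.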

Mus musculus [2] = test: Nephrotoxicity in nude mouse xenografted with human HeLa cells assessed as necrosis in kidney at 10 to 20 mg/kg, ip after 14 days by hematoxylin and eosin staining based microscopic analysis; format: toxicity, organism-based; conditions: in vivo, 336 h
Mus musculus [3] = test: Hepatotoxicity in nude mouse xenografted with human HeLa cells assessed as necrosis in liver at 10 to 20 mg/kg, ip after 14 days by hematoxylin and eosin staining based microscopic analysis; format: toxicity, organism-based; conditions: in vivo, 336 h
Summary of the method: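 HeLa xenograft nude mice with tumours near 100 mm³, randomised to four groups of 28 mice in total. Dosing was intraperitoneal: vehicle, CA-4 10 mg/kg, or test compound at 10 or 20 mg/kg, continued for 14 days. Heart, liver, kidney and spleen were then H&E-stained and examined for inflammatory infiltration, edema, necrosis and cell morphology.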

Mus musculus [4] = test: Toxicity in nude mouse xenografted with human HeLa cells assessed as change in mouse liver weight at 10 to 20 mg/kg, ip after 14 days; format: organism-based; conditions: in vivo, 336 h
HeLa [5] = test: Induction of apoptosis in human HeLa cells assessed as viable cells at 0.020 uM after 24 hrs by Annexin V-FITC/propidium iodide staining based flow cytometric analysis (reference value: 88.6%); format: functional; conditions: read-out: Activity
Summary of the method: (§2)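 HepG2 and HeLa cells were exposed to 0, 0.02, 0.040, 0.060, 0.080 and 0.10 µM for 6, 12 and 24 h. Cells were double-stained with Annexin V-FITC/PI and read by flow cytometry. Apoptotic rate was the percentage of FITC-positive cells, counting early plus late apoptotic.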

HeLa [6] = test: Induction of apoptosis in human HeLa cells assessed as late apoptotic cells at 0.020 uM after 24 hrs by Annexin V-FITC/propidium iodide staining based flow cytometric analysis (reference value: 4.98%); format: functional; summary of the method: as §2
Mus musculus [7] = test: Cardiotoxicity in nude mouse xenografted with human HeLa cells assessed as necrosis in heart at 10 to 20 mg/kg, ip after 14 days by hematoxylin and eosin staining based microscopic analysis; format: toxicity, organism-based; conditions: in vivo, 336 h
Summary of the method: (§3)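 Excised tumours and heart, liver, kidney and spleen were H&E-stained and examined microscopically. Tumour scoring covered cell arrangement and necrosis. Organ scoring covered inflammatory infiltration, edema, necrosis and cell morphology.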

HeLa [8] = test: Induction of apoptosis in human HeLa cells assessed as viable cells at 0.060 uM after 24 hrs by Annexin V-FITC/propidium iodide staining based flow cytometric analysis (reference value: 88.6%); format: functional; conditions: read-out: Activity; summary of the method: as §2
HeLa [9] = test: Antitumor activity against human HeLa cells xenografted in nude mouse assessed as relative tumor growth inhibition at 20 mg/kg, ip after 14 days (reference value: 59.92%); format: functional; conditions: 336 h, read-out: TGI
HepG2 [10] = test: Induction of apoptosis in human HepG2 cells assessed as necrotic cells at 0.020 uM after 24 hrs by Annexin V-FITC/propidium iodide staining based flow cytometric analysis (reference value: 0.270%); format: functional; summary of the method: as §2
HeLa [11] = test: Induction of apoptosis in human HeLa cells assessed as viable cells at 0.10 uM after 24 hrs by Annexin V-FITC/propidium iodide staining based flow cytometric analysis (reference value: 88.6%); format: functional; conditions: read-out: Activity; summary of the method: as §2
Mus musculus [12] = test: Nephrotoxicity in nude mouse xenografted with human HeLa cells assessed as cellular inflammatory infiltration in kidney at 10 to 20 mg/kg, ip after 14 days by hematoxylin and eosin staining based microscopic analysis; format: toxicity, organism-based; conditions: in vivo, 336 h
HeLa [13] = test: Antitumor activity against human HeLa cells xenografted in nude mouse assessed as tumor weight at 20 mg/kg, ip after 14 days (reference value: 1.54 g); format: functional
Mus musculus [14] = test: Toxicity in nude mouse xenografted with human HeLa cells assessed as change in mouse spleen weight at 10 to 20 mg/kg, ip after 14 days; format: organism-based; conditions: in vivo, 336 h
HeLa [15] = test: Antitumor activity against human HeLa cells xenografted in nude mouse assessed as tumor volume at 10 mg/kg, ip after 14 days (reference value: 2292.17 mm3); format: functional
HeLa [16] = test: Induction of apoptosis in human HeLa cells assessed as late apoptotic cells at 0.080 uM after 24 hrs by Annexin V-FITC/propidium iodide staining based flow cytometric analysis (reference value: 4.98%); format: functional; summary of the method: as §2
HepG2 [17] = test: Induction of apoptosis in human HepG2 cells assessed as late apoptotic cells at 0.10 uM after 24 hrs by Annexin V-FITC/propidium iodide staining based flow cytometric analysis (reference value: 2.93%); format: functional; summary of the method: as §2
HepG2 [18] = test: Induction of apoptosis in human HepG2 cells assessed as viable cells at 0.040 uM after 24 hrs by Annexin V-FITC/propidium iodide staining based flow cytometric analysis (reference value: 94.5%); format: functional; conditions: HepG2, 24 h, read-out: Activity; summary of the method: as §2
HepG2 [19] = test: Cell cycle arrest in human HepG2 cells assessed as accumulation at S phase at 0.020 uM after 24 hrs by propidium iodide staining based flow cytometric analysis (reference value: 20.40%); format: functional; summary of the method: as §1
HepG2 [20] = test: Growth inhibition of human HepG2 cells after 48 hrs by MTT assay; format: functional; conditions: HepG2, 48 h
Summary of the method: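 Proliferation read-out; GI50 taken as the concentration giving 50% reduction of cancer cell proliferation.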

HepG2 [21] = test: Cell cycle arrest in human HepG2 cells assessed as accumulation at G2/M phase at 0.020 uM after 24 hrs by propidium iodide staining based flow cytometric analysis (reference value: 20.17%); format: functional; summary of the method: as §1
HeLa [22] = test: Induction of apoptosis in human HeLa cells assessed as necrotic cells at 0.060 uM after 24 hrs by Annexin V-FITC/propidium iodide staining based flow cytometric analysis (reference value: 0.242%); format: functional; summary of the method: as §2
HepG2 [23] = test: Cell cycle arrest in human HepG2 cells assessed as accumulation at G2/M phase at 0.080 uM after 24 hrs by propidium iodide staining based flow cytometric analysis (reference value: 20.17%); format: functional; summary of the method: as §1
HepG2 [24] = test: Induction of apoptosis in human HepG2 cells assessed as viable cells at 0.10 uM after 24 hrs by Annexin V-FITC/propidium iodide staining based flow cytometric analysis (reference value: 94.5%); format: functional; conditions: HepG2, 24 h, read-out: Activity; summary of the method: as §2
Mus musculus [25] = test: Cardiotoxicity in nude mouse xenografted with human HeLa cells assessed as edema in heart at 10 to 20 mg/kg, ip after 14 days by hematoxylin and eosin staining based microscopic analysis; format: toxicity, organism-based; conditions: in vivo, 336 h; summary of the method: as §3
HeLa [26] = test: Antitumor activity against human HeLa cells xenografted in nude mouse assessed as tumor weight at 10 mg/kg, ip after 14 days (reference value: 1.54 g); format: functional

inhibition (Tubulin (Homo sapiens)): Active
GI50 (HepG2 [20]): 29 nM
Compound: COc1cccc(C2=NN(C(=O)c3ccc(C)nc3)C(c3cn(C)c4ccc(OC)cc34)C2)c1 (configuration not stated)
Activity (HeLa [1]): Dose-dependent effect
Activity (Mus musculus [2]): Non-Toxic
Activity (Mus musculus [3]): Non-Toxic
Activity (Mus musculus [4]): Non-Toxic
viability at 0.02 µM (HeLa [5]): 88.7%
Activity (HeLa [6]): 7.98%
Activity (Mus musculus [7]): Non-Toxic
viability at 0.06 µM (HeLa [8]): 66.9%
inhibition in vivo at 20 mg/kg (HeLa [9]): 61.5%
Activity (HepG2 [10]): 0.771%
viability at 0.1 µM (HeLa [11]): 58.2%
Activity (Mus musculus [12]): Non-Toxic
Activity (HeLa [13]): 0.53 g
Activity (Mus musculus [14]): Non-Toxic
Activity (HeLa [15]): 1213.02 mm3
Activity (HeLa [16]): 7.03%
Activity (HepG2 [17]): 8.33%
viability at 0.04 µM (HepG2 [18]): 84.2%
Activity (HepG2 [19]): 19.81%
Activity (HepG2 [21]): 24.3%
Activity (HeLa [22]): 0.484%
Activity (HepG2 [23]): 50.73%
viability at 0.1 µM (HepG2 [24]): 70.7%
Activity (Mus musculus [25]): Non-Toxic
Activity (HeLa [26]): 0.91 g
